# Measured values: ChEMBL document CHEMBL4428088, “Synthesis and evaluation of 6-pyrazoylamido-3N-substituted azabicyclo[3,1,0]hexane derivatives as T-type calcium channel inhibitors for treatment of neuropathic pain” (Bioorg Med Chem, 2016)
# Active and inactive are the calls of the source. The calls are words filed in the database; no cut-off is given here.
# Experiments:
# Rattus norvegicus [1] = experiment: Antiallodynic activity in rat model of spinal nerve ligation-induced neuropathic pain assessed as […] for paw withdrawal at 100 mg/kg, po administered on day 14 after ligation surgery and measured 3 to 5 hrs post dose by Von Frey filaments based method; format: functional, organism-based
# In short: (§1)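 Spinal nerve ligation rats were dosed orally at 100 mg/kg 14 days after surgery, with gabapentin 100 mg/kg as reference (n = 5 test, n = 4 gabapentin). Mechanical and cold allodynia were tested 1, 3 and 5 h post dose. Significance versus pre-dose value by paired t-test.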
# [2] = target: Voltage-gated inwardly rectifying potassium channel KCNH2 (Homo sapiens, UniProt Q12809); experiment: Inhibition of human ERG expressed in CHO-K1 cells by whole cell patch clamp method; format: cell-based
# CYP2C19 = CYP2C19 (Homo sapiens, UniProt P33261); experiment: Inhibition of human CYP2C19 expressed in baculosomes assessed as remaining activity using fluorogenic substrate after 15 mins in presence of NADPH by fluorescence assay; format: ADME; parameters: concentration or dose not given beside the values; details: recombinant human CYP2C19 in baculosomes, probe fluorogenic substrate, read-out: Activity
# In short: (§2)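 Vivid CYP450 fluorescence assay for CYP2D6, 2C9, 2C19 and 3A4. Compound was preincubated with baculosome Master Pre-Mix and regeneration system for 15 min at 37 °C. The reaction was started with Vivid substrate plus NADPH and read on a fluorescence plate reader. Values are % remaining activity, in triplicate.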
# CYP2C9 = CYP2C9 (Homo sapiens, UniProt P11712); experiment: Inhibition of human CYP2C9 expressed in baculosomes assessed as remaining activity using fluorogenic substrate after 15 mins in presence of NADPH by fluorescence assay; format: ADME; parameters: concentration or dose not given beside the values; details: recombinant human CYP2C9 in baculosomes, probe fluorogenic substrate, read-out: Activity; in short: as §2
# CYP2D6 = CYP2D6 (Homo sapiens, UniProt P10635); experiment: Inhibition of human CYP2D6 expressed in baculosomes assessed as remaining activity using fluorogenic substrate after 15 mins in presence of NADPH by fluorescence assay; format: ADME; parameters: concentration or dose not given beside the values; details: recombinant human CYP2D6 in baculosomes, probe fluorogenic substrate, read-out: Activity; in short: as §2
# CYP3A4 = CYP3A4 (Homo sapiens, UniProt P08684); experiment: Inhibition of human CYP3A4 expressed in baculosomes assessed as remaining activity using fluorogenic substrate after 15 mins in presence of NADPH by fluorescence assay; format: ADME; parameters: concentration or dose not given beside the values; details: recombinant human CYP3A4 in baculosomes, probe fluorogenic substrate, read-out: Activity; in short: as §2
# [3] = Ratio of drug level in rat brain to plasma at 10 mg/kg, iv at 2 hrs; format: ADME, organism-based; details: brain and plasma, read-out: BPR
# [4] = AUClast in rat at 10 mg/kg, po; format: ADME, organism-based; parameters: dose 10 mg/kg, route oral, time 0 - last; details: in vivo
# [5] = Ratio of drug level in rat brain to plasma at 10 mg/kg, po at 2 hrs; format: ADME, organism-based; details: brain and plasma, read-out: BPR
# [6] = Tmax in rat at 10 mg/kg, po; format: ADME, organism-based; details: in vivo
# [7] = AUC (0 to infinity) in rat at 10 mg/kg, po; format: ADME, organism-based; parameters: dose 10 mg/kg, route oral, time infinity; details: in vivo
# Rattus norvegicus [8] = experiment: Antiallodynic activity in rat model of spinal nerve ligation-induced neuropathic pain assessed as reduction in cold allodynia by measuring paw withdrawal in response to acetone application at 100 mg/kg, po administered on day 14 after ligation surgery measured 1 to 5 hrs post dose relative to gabapentin; format: functional; in short: as §1
# [9] = AUC (0 to infinity) in rat at 10 mg/kg, iv; format: ADME, organism-based; parameters: dose 10 mg/kg, time infinity, route intravenous; details: in vivo
# [10] = Cmax in rat at 10 mg/kg, po; format: ADME, organism-based; parameters: dose 10 mg/kg, route oral; details: in vivo
# [11] = Clearance in rat at 10 mg/kg, iv; format: ADME, organism-based; details: in vivo
# [12] = Mean residence time in rat at 10 mg/kg, iv; format: ADME, organism-based; details: in vivo
# [13] = Oral bioavailability in rat at 10 mg/kg; format: ADME, organism-based; details: in vivo
# [14] = AUClast in rat at 10 mg/kg, iv; format: ADME, organism-based; parameters: dose 10 mg/kg, time 0 - last, route intravenous; details: in vivo
# [15] = target: T1, Voltage-dependent T-type calcium channel subunit alpha-1H (Homo sapiens, UniProt O95180); experiment: Inhibition of T-type alpha1H channel (unknown origin) expressed in HEK293 cells after 3 mins by patch clamp assay; format: cell-based
# [16] = Metabolic stability in human liver microsomes assessed as parent compound remaining after 30 mins in presence of NADPH by LC-MS/MS analysis; format: ADME, Microsome; details: read-out: Stability
# In short: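 Pooled human liver microsomes were incubated at 37 °C with compound in potassium phosphate buffer and 1.2 mM NADPH for 30 min. The reaction was stopped with cold acetonitrile containing internal standard, centrifuged, and the supernatant analysed by LC-MS/MS.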
# [17] = target: T2, Voltage-dependent T-type calcium channel subunit alpha-1G (Homo sapiens, UniProt O43497); experiment: Inhibition of T-type alpha1G channel (unknown origin) expressed in HEK293 cells at 10 uM by fluorescence-based HTS assay; format: cell-based
# In short: (§3)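 FDSS6000 fluorescence-based HTS assay in HEK293 cells expressing Cav3.1 (α1G) or Cav3.2 (α1H), read as % inhibition.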
# [18] = target: T1, Voltage-dependent T-type calcium channel subunit alpha-1H; experiment: Inhibition of T-type alpha1H channel (unknown origin) expressed in HEK293 cells at 10 uM by fluorescence-based HTS assay; format: cell-based; in short: as §3
# [19] = target: T2, Voltage-dependent T-type calcium channel subunit alpha-1G; experiment: Inhibition of T-type alpha1G channel (unknown origin) by whole cell patch clamp method
# In short: (§4)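 Whole-cell patch clamp recording. T-type α1G and α1H IC50 values (±SD) were taken from dose-response curves.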
# [20] = target: T1, Voltage-dependent T-type calcium channel subunit alpha-1H; experiment: Inhibition of T-type alpha1H channel (unknown origin) by whole cell patch clamp method; in short: as §4
# [21] = target: Voltage-dependent N-type calcium channel subunit alpha-1B (Homo sapiens) (UniProt Q00975); experiment: Inhibition of N-type calcium channel (unknown origin) at 10 uM by whole cell patch clamp method
# Chain of CYP3A4 (P08684 whole entry): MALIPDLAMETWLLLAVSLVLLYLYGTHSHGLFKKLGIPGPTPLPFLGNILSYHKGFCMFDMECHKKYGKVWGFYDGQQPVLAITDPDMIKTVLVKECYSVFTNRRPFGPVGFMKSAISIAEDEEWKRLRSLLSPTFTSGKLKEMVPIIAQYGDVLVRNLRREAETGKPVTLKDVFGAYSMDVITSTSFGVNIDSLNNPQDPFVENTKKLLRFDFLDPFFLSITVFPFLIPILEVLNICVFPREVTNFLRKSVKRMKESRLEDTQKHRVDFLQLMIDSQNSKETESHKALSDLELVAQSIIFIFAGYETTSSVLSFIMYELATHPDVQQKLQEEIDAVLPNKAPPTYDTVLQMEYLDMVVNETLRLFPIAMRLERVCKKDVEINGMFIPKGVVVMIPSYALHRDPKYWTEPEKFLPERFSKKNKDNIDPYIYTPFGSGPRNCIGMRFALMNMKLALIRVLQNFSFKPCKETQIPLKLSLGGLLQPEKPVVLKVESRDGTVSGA
# T2 sequence (O43497 whole entry): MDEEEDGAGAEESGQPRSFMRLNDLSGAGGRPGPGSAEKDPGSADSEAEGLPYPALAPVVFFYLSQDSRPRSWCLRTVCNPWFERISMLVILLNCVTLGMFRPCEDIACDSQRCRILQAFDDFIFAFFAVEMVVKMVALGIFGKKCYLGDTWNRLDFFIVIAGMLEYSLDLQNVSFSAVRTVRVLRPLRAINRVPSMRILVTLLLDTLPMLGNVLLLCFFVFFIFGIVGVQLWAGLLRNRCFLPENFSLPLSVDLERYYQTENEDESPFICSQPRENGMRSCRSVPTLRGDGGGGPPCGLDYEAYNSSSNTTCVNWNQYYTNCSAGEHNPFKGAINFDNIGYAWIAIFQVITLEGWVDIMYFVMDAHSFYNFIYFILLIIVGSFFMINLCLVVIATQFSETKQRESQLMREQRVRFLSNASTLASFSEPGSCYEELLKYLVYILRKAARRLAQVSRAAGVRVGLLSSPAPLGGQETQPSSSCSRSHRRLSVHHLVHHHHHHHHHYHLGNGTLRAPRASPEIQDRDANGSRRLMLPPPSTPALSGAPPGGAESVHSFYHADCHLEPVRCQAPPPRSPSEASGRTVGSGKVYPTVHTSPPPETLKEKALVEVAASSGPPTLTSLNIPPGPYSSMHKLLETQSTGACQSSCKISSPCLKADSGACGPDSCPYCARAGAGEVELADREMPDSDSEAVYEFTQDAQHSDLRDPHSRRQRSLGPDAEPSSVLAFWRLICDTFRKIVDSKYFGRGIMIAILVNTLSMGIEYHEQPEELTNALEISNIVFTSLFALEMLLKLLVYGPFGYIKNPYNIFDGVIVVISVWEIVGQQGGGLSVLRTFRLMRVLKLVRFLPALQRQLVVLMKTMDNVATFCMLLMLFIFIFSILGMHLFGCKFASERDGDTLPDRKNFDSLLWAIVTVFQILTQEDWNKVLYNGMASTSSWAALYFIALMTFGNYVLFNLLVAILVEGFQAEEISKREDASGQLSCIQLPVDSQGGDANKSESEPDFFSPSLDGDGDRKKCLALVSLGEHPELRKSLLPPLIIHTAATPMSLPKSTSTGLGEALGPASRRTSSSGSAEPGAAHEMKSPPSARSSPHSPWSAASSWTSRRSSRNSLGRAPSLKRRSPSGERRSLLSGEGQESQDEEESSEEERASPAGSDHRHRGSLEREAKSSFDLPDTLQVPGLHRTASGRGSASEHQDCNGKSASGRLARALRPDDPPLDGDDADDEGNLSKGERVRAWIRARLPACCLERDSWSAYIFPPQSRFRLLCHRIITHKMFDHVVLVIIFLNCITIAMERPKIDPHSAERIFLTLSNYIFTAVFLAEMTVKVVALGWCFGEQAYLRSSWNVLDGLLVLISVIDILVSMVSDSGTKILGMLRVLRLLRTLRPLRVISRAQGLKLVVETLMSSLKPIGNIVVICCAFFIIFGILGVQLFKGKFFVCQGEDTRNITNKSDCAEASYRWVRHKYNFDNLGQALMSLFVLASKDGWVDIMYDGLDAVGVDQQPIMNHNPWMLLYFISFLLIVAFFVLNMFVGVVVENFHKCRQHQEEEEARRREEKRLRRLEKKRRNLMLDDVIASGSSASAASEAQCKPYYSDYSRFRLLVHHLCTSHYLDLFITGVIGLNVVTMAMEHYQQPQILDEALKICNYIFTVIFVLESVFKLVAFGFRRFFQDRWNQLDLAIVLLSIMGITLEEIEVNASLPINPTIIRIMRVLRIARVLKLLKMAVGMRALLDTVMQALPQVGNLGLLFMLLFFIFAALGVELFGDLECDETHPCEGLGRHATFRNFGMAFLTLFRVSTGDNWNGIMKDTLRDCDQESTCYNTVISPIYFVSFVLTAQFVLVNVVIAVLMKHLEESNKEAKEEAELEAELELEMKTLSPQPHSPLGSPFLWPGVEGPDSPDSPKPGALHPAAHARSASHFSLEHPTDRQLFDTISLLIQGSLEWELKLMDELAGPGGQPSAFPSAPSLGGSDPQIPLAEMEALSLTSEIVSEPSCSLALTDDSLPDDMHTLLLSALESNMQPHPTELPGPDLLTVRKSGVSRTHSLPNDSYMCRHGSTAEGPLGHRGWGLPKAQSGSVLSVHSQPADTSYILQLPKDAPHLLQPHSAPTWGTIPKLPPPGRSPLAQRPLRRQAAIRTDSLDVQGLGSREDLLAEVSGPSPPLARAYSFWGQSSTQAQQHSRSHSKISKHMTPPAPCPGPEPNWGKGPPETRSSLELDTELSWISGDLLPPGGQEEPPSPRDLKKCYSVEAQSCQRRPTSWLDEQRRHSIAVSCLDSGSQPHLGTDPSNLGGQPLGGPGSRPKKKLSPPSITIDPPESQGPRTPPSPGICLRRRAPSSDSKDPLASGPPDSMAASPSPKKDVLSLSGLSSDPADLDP
# Chain of Voltage-gated inwardly rectifying potassium channel KCNH2 (Q12809 whole entry): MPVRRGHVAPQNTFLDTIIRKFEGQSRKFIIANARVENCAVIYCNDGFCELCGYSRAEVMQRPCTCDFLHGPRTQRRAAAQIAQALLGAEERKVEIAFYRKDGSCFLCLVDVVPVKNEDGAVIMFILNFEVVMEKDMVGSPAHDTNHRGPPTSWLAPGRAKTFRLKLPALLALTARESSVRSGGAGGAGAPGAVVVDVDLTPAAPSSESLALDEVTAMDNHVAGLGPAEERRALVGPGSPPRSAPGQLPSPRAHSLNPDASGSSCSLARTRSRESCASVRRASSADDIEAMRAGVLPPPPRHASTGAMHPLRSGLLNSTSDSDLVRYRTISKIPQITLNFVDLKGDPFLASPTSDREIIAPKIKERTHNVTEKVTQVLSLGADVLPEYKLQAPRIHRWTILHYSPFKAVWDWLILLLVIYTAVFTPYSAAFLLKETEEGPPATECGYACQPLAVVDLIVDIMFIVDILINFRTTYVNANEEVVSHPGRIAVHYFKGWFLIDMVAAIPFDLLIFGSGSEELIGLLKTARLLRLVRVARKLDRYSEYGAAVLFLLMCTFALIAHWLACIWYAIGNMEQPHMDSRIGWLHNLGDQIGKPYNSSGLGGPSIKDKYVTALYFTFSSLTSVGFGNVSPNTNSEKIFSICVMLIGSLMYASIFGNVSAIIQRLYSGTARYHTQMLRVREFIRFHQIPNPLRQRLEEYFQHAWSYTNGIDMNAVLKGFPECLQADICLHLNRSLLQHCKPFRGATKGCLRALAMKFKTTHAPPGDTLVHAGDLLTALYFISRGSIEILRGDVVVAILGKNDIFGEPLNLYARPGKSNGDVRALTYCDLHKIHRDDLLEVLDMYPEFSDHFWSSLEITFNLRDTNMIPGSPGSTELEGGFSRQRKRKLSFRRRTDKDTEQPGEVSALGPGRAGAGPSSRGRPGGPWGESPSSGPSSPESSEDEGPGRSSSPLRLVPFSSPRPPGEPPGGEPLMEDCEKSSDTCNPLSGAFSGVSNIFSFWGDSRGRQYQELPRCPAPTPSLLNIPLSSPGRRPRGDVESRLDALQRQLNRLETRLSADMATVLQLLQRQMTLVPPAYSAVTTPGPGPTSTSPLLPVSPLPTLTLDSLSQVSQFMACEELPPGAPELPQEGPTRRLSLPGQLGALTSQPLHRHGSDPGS
# Chain of CYP2C19 (P33261 whole entry): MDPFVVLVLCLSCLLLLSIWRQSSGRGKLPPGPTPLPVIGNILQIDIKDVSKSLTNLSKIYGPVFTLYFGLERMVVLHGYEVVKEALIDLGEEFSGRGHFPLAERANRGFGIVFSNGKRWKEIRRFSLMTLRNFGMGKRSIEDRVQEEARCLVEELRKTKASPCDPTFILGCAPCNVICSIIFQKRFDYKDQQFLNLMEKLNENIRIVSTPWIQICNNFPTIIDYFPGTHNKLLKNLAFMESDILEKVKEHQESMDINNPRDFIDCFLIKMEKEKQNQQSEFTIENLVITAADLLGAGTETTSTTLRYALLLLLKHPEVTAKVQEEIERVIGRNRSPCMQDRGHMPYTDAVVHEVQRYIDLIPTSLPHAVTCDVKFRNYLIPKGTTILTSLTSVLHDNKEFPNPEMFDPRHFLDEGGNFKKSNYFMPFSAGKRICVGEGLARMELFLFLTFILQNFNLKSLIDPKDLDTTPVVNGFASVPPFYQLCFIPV
# Chain of CYP2C9 (P11712 whole entry): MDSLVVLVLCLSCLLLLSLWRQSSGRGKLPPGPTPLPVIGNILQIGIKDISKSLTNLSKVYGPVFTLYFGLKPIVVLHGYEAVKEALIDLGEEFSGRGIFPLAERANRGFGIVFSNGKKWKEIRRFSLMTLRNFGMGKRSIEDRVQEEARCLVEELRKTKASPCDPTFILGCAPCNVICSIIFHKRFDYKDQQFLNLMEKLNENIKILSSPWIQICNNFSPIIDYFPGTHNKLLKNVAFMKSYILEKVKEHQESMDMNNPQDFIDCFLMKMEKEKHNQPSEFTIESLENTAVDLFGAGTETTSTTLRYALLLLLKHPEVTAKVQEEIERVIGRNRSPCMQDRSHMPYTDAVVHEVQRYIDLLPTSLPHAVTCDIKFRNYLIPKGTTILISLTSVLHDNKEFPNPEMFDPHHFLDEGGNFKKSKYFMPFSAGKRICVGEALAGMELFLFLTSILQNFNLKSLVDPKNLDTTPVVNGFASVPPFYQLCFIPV
Structure (SMILES),Activity (Rattus norvegicus [1]),IC50 [2],activity at 0.25 h (CYP2C19),activity at 0.25 h (CYP2C9),activity at 0.25 h (CYP2D6),activity at 0.25 h (CYP3A4),inhibition [17],inhibition [18],other results
NCC1(CC(=O)O)CCCCC1,inactive,–,–,–,–,–,–,–,–
CC(C)Cc1cc(CNC(=O)C2C3CN(Cc4ccccc4)CC32)nn1-c1ccccc1 (stereo not given),–,1430 nM,30.3%,118%,56.2%,102%,–,–,–
CC(C)Cc1cc(CNC(=O)C2C3CN(C(=O)c4ccccc4)CC32)nn1-c1ccccc1 (stereo not given),inactive,–,60.8%,64.6%,94%,74.6%,–,–,Kp at 2 h [3]: 0.29; AUC(0-t) [4]: 273 ng·h/mL; Kp at 2 h [5]: 0.12; Tmax [6]: 26 min; AUC(0-inf) [7]: 294 ng·h/mL; fold change (FC) (Rattus norvegicus [8]): 2; AUC(0-inf) [9]: 3860 ng·h/mL; Cmax [10]: 280 ng/mL; clearance [11]: 43.8 mL/min/kg; MRT [12]: 18.2 min; bioavailability [13]: 7.6%; AUC(0-t) [14]: 3850 ng·h/mL
CC(C)(C)CCN1CC2C(CNC(=O)c3cc(Cl)cc(Cl)c3)C2C1 (stereo not given),–,–,–,–,–,–,–,–,IC50 [15]: 310 nM
CN(CCCc1nc2ccccc2[nH]1)C(=O)C1C2CN(CCc3ccc(C(F)(F)F)cc3)CC21 (stereo not given),–,–,42.3%,51.4%,27.7%,61.4%,49.2%,58.7%,remaining at 0.5 h [16]: 76.9%
CC(C)Cc1cc(CNC(=O)C2C3CN(CCC(C)(C)C)CC32)nn1-c1ccccc1 (stereo not given),Active,2600 nM,101%,72.8%,126%,82.3%,–,–,fold change (FC) (Rattus norvegicus [8]): 3
CC(C)Cc1cc(CNC(=O)C2C3CN(C(=O)Cc4ccccc4)CC32)nn1-c1ccccc1 (stereo not given),–,20800 nM,65.5%,24.8%,83%,80.4%,81%,89.9%,remaining at 0.5 h [16]: 57.8%; IC50 [19]: 2730 nM; IC50 [20]: 2500 nM; inhibition [21]: 60.6%
CC(C)Cc1cc(C(=O)NCC2C3CN(CCC(C)(C)C)CC23)nn1-c1ccccc1 (stereo not given),–,–,84.2%,87.1%,55.9%,130%,–,–,–
CC(C)Cc1cc(CNC(=O)C2C3CN(CCc4ccc(C(F)(F)F)cc4)CC32)nn1-c1ccccc1 (stereo not given),–,–,–,–,–,–,60.5%,64.6%,–
